Results: ChEMBL document CHEMBL4673245, “Discovery of AZD9833, a Potent and Orally Bioavailable Selective Estrogen Receptor Degrader and Antagonist” (J Med Chem, 2020)

What was measured:
[1] = target: T1, Estrogen receptor (Homo sapiens) (UniProt P03372); experiment: Induction of ERalpha degradation in human MCF7 cells assessed as maximum degradation incubated for 18 to 24 hrs by Alexa fluor 488/Hoechst staining based immunofluorescence imaging analysis relative to fulvestrant; type: cell-based; conditions: time lower […], time upper […]
T1 sequence (whole entry): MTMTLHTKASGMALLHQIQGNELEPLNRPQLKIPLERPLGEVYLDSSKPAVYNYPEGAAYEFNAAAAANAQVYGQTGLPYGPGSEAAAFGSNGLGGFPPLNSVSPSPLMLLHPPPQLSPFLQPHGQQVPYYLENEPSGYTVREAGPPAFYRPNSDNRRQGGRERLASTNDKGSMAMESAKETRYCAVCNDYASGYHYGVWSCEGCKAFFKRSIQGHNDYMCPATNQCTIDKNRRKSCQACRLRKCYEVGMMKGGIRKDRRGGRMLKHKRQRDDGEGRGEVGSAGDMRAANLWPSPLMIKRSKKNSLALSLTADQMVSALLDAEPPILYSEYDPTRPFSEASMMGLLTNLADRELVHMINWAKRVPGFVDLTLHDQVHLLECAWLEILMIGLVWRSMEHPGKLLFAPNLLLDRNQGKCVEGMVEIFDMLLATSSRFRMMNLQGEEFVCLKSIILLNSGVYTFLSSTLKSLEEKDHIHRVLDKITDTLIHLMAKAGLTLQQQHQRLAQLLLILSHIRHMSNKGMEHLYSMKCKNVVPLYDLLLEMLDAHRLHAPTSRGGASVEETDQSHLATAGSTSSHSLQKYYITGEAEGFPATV

[2] = Intrinsic clearance in rat hepatocytes assessed per million cells; type: ADME, cell-based, Hepatocyte; conditions: read-out: CLH
Procedure, shortened: (§1)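 Hepatocyte intrinsic clearance measured from DMSO stock in isolated hepatocytes diluted to 1x10⁶ cells/mL; rate expressed as µl/min/10⁶ cells.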

[3] = Fraction unbound in human plasma by equilibrium dialysis method; type: ADME, cell-free
Procedure, shortened: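 Fraction unbound measured from DMSO stock by equilibrium dialysis in 10% human plasma.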

[4] = target: T2, Estrogen receptor (Homo sapiens, UniProt P03372); experiment: Displacement of fluormone ES2 green reagent from human GST-tagged ERalpha LBD (282 to 595 residues) expressed in baculovirus infected insect cells incubated for 1 hrs by TR-FRET Lanthascreen assay
T2 sequence (P03372 whole entry): T1 sequence (whole entry)

[5] = target: T2, Estrogen receptor; experiment: Induction of ERalpha degradation in human MCF7 cells assessed as decrease in ER-alpha level incubated for 18 to 24 hrs by Alexa fluor 488/Hoechst staining based immunofluorescence imaging analysis; type: cell-based
Procedure, shortened: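 ER degradation in MCF-7 cells via cellular degradation assay; n ≥ 2, degradation also expressed as %Dmax relative to fulvestrant.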

[6] = Lipophilicity, log D of the compound in buffer and octanol at pH 7.4 by shake flask method; type: physicochemical
Procedure, shortened: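 logD at pH 7.4 by shake flask, buffer/octanol volume ratio 100:1.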

[7] = target: T1, Estrogen receptor (Homo sapiens); experiment: Induction of ERalpha degradation in human CAMA1 cells assessed as decrease in ER-alpha level at 0.1 uM by Western blot analysis relative to fulvestrant; type: cell-based; parameters: scale not given: the % may be the effect or the level left; conditions: CAMA-1
Procedure, shortened: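 Western blot for ERα in MCF-7 and CAMA-1 cells after treatment at 0.1 µM. ER level is expressed as % degradation relative to fulvestrant, from a single experiment (n = 1).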

[8] = target: T1, Estrogen receptor (Homo sapiens); experiment: Induction of ERalpha degradation in human MCF7 cells assessed as decrease in ER-alpha level at 0.1 uM by Western blot analysis relative to fulvestrant; type: cell-based; parameters: scale not given: the % may be the effect or the level left
[9] = Intrinsic clearance in human hepatocytes assessed per million cells; type: ADME, cell-based, Hepatocyte; conditions: read-out: CLH; procedure, shortened: as §1

Row | Structure (SMILES) | Emax [1] [%] | hepatocyte CLint [2] [µL/min/1e6 cells] | fraction unbound [3] | IC50 [4] [nM] | IC50 [5] [nM] | logD [6] | Activity [7] [%] | Activity [8] [%] | hepatocyte CLint [9] [µL/min/1e6 cells]
1 | C[C@@H]1Cc2c(ccc3[nH]ncc23)[C@@H](c2ccc(NC3CN(CCCF)C3)cn2)N1CC(C)(C)F | 96 | 26 | 0.1 | – | – | – | – | – | –
2 | CC1(C)Cc2c(ccc3[nH]ncc23)[C@@H](c2ccc(NC3CN(CCCF)C3)cn2)N1CC(F)F | 98 | 270 | 0.22 | 3.16 | 0.794 | – | – | – | –
3 | C[C@@H]1Cc2c(ccc3[nH]ncc23)[C@@H](c2ccc(N(C)[C@H]3CCN(CCCF)C3)cn2)N1CC(F)(F)F | 87 | 34 | 0.057 | 39.8 | 0.794 | 3.5 | – | – | –
4 | C[C@@H]1Cc2c(ccc3[nH]ncc23)[C@@H](c2ccc(NC3CN(CCCF)C3)cn2)N1CC1(F)CC1 | 96 | 24 | 0.26 | 6.31 | 0.631 | – | 102 | 90 | –
5 | COc1cc(OC2CN(CCCF)C2)ccc1[C@@H]1c2ccc3[nH]ncc3c2C[C@@H](C)N1CC1(F)CC1 | 97 | 16 | 0.11 | 7.94 | – | – | 90 | 90 | –
6 | CC1(C)Cc2c(ccc3[nH]ncc23)[C@@H](c2ccc(NC3CN(CCCF)C3)cn2)N1CC(F)(F)F | 95 | 296 | 0.14 | – | – | – | – | – | –
7 | COc1cc(OCCN2CC(CF)C2)ccc1[C@@H]1c2ccc3[nH]ncc3c2C[C@@H](C)N1CC1(F)COC1 | 95 | 42 | 0.25 | 3.98 | 0.251 | 2.7 | 75 | 79 | –
8 | C[C@@H]1Cc2c(ccc3[nH]ncc23)[C@@H](c2ccc(N(C)C3CN(CCCF)C3)cn2)N1CC(F)(F)F | 98 | 20 | 0.15 | 2 | 0.2 | – | 82 | 85 | –
9 | C[C@@H]1Cc2c(ccc3[nH]ncc23)[C@@H](c2ccc(NC3CN(CCCF)C3)cn2)N1CC(C)(F)F | – | 49 | 0.24 | – | – | – | – | – | –
10 | COc1cc(NC2CN(CCCF)C2)ccc1[C@@H]1c2ccc3[nH]ncc3c2C[C@@H](C)N1CC(C)(F)F | 98 | 15 | 0.043 | 2.51 | 0.0398 | – | 101 | 80 | –
11 | C[C@@H]1Cc2c(ccc3[nH]ncc23)[C@@H](c2ccc(NC3(C)CN(CCCF)C3)cn2)N1CC(F)(F)F | 82 | 35 | – | 7.94 | 3.16 | 3.2 | – | – | –
12 | C[C@@H]1Cc2c(ccc3[nH]ncc23)[C@@H](c2c(F)cc(OCCN3CC(CF)C3)cc2F)N1CC(C)(C)F | – | 88 | 0.008 | 1 | 0.126 | 4.4 | 66 | 84 | 8
13 | C[C@@H]1Cc2c(ccc3[nH]ncc23)[C@@H](c2ccc(O[C@H]3CCN(CCCF)C3)cn2)N1CC(F)(F)F | 98 | 44 | 0.15 | 2 | 0.398 | 3.2 | – | – | –
14 | COc1cc(NC2CN(CCCF)C2)ccc1[C@@H]1c2ccc3[nH]ncc3c2C[C@@H](C)N1CC(F)(F)CO | 98 | 20 | 0.23 | 5.01 | 0.2 | – | – | – | –
15 | C[C@@H]1Cc2c(ccc3[nH]ncc23)[C@@H](c2ccc(NCCNCCCF)cn2)N1CC(F)(F)F | 94 | 22 | 0.16 | 5.01 | 0.631 | 2.7 | – | – | –
16 | COc1cc(OCCN2CC(CF)C2)ccc1[C@@H]1c2ccc3[nH]ncc3c2C[C@@H](C)N1CC(C)C | 98 | 9 | 0.52 | 7.94 | – | – | 74 | 94 | 3
17 | C[C@@H]1Cc2c(ccc3[nH]ncc23)[C@@H](c2ccc(NC3CN(CCCF)C3)cn2)N1CC(F)(F)CO | 99 | 16 | 0.64 | 6.31 | 0.501 | – | 105 | 104 | –
18 | COc1cc(OCCN2CC(CF)C2)ccc1[C@@H]1c2ccc3[nH]ncc3c2C[C@@H](C)N1CC(C)(C)F | 95 | 28 | 0.065 | 3.16 | – | 3.6 | 74 | 69 | 12
19 | COc1cc(NC2CN(CCCF)C2)ccc1[C@@H]1c2ccc3[nH]ncc3c2C[C@@H](C)N1CC(F)F | 99 | 14 | 0.12 | 2 | 0.1 | 3.2 | 100 | 99 | –
20 | CC(C)CN1[C@H](c2c(F)cc(OCCN3CC(CF)C3)cc2F)c2ccc3[nH]ncc3c2C[C@H]1C | 99 | 74 | 0.004 | 0.794 | 0.2 | 4.6 | – | – | 9
21 | C[C@@H]1Cc2c(ccc3[nH]ncc23)[C@@H](c2ccc(NCCNCCCF)cn2)N1CC1(F)CC1 | 93 | 22 | – | 10 | 1 | 2 | – | – | –
22 | CC(C)CN1[C@H](c2ccc(OCCN3CC(CF)C3)cn2)c2ccc3[nH]ncc3c2C[C@H]1C | 99 | 41 | 0.19 | 10 | 0.398 | 3.2 | – | – | 8
23 | COc1cc(OCCN2CC(CF)C2)ccc1[C@@H]1c2ccc3[nH]ncc3c2C[C@@H](C)N1CC1(F)CC1 | 96 | 20 | 0.21 | – | 0.126 | – | 88 | 79 | 7
24 | COc1cc(NC2CN(CCCF)C2)ccc1[C@@H]1c2ccc3[nH]ncc3c2C[C@@H](C)N1CC(C)(C)F | 96 | 8 | 0.14 | 6.31 | 0.2 | – | 89 | 86 | –
25 | CC(C)CN1[C@H](c2ccc(OCCN3CC(CF)C3)cc2)c2ccc3[nH]ncc3c2C[C@H]1C | 99 | 66 | 0.11 | 2 | 0.158 | 3.4 | – | – | 8
26 | COc1cc(OCCNCCCF)ccc1[C@@H]1c2ccc3[nH]ncc3c2C[C@@H](C)N1CC1(F)CC1 | 82 | 9 | 0.18 | – | – | 2.4 | – | – | –
27 | COc1cc(NC2CN(CCCF)C2)ccc1[C@@H]1c2ccc3[nH]ncc3c2C[C@@H](C)N1CC(F)(F)F | 98 | 12 | 0.06 | 5.01 | 0.0631 | – | 110 | 95 | –
28 | C[C@@H]1Cc2c(ccc3[nH]ncc23)[C@@H](c2ccc(OCCN3CC(CF)C3)cn2)N1CC(F)F | 98 | 36 | 0.49 | 2.51 | 0.501 | – | 88 | 97 | 5
29 | C[C@@H]1Cc2c(ccc3[nH]ncc23)[C@@H](c2ccc(NC3CN(CCCF)C3)cn2)N1CC(F)F | 99 | 22 | 0.4 | 3.98 | 0.316 | 2.4 | – | – | –
30 | C[C@@H]1Cc2c(ccc3[nH]ncc23)[C@@H](c2ccc(OCCN3CC(CF)C3)cn2)N1CC1(F)CC1 | 98 | 38 | 0.34 | 1.26 | 0.398 | – | 87 | 75 | 8
